From ChEMBL document CHEMBL4368863, “Evaluation of novel N'-(3-hydroxybenzoyl)-2-oxo-2H-chromene-3-carbohydrazide derivatives as potential HIV-1 integrase inhibitors” (Medchemcomm, 2019)

What was measured:
[1] = Cytotoxicity against human HeLa cells assessed as cell viability at 25 uM after 48 hrs by resazurin dye-based fluorescence assay; settings: read-out: Activity
Summary of the method: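 HeLa cells seeded at 6.7 × 10^4 per well in DMEM with 10% foetal bovine serum and penicillin/streptomycin/amphotericin B. Grown 24 h at 37 °C, 5% CO2, then exposed to compound at 25 μM final for 48 h. Resazurin added and fluorescence read (Ex 560/Em 590 nm) after 2–4 h more. Viability expressed as % of no-compound control wells.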

[2] = target: Human immunodeficiency virus type 1 integrase (Human immunodeficiency virus 1, UniProt Q7ZJM1); experiment: Inhibition of HIV1 subtype C recombinant integrase strand transfer activity preincubated for 45 mins with double-stranded biotinylated donor DNA followed by addition of double stranded FITC-labelled target DNA and measured after 60 mins relative to control
Human immunodeficiency virus type 1 integrase, sequence (Q7ZJM1 whole entry): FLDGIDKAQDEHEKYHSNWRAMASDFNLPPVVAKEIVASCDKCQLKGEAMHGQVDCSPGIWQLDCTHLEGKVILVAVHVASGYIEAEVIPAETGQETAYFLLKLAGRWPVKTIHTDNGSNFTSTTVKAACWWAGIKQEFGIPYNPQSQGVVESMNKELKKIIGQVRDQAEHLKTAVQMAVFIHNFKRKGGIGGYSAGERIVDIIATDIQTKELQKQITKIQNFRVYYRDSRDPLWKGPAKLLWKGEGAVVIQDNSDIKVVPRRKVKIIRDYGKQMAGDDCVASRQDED

What does the source list for COc1ccc(O)c(C(=O)NNC(=O)c2cc3cccc(OC)c3oc2=O)c1?
viability at 48 h, 25 µM [1]: > 70%; IC50 [2]: 901 nM

For O=C(NNC(=O)c1cc2cc(Br)ccc2oc1=O)c1cc(Cl)ccc1O, which viability at 48 h, 25 µM [1] is on record?
Its viability at 48 h, 25 µM is over 70%.

What about the IC50 [2] of the same compound?
The IC50 was 175 nM.

What does the source list for COc1cccc2cc(C(=O)NNC(=O)c3cc(Cl)ccc3O)c(=O)oc12?
viability at 48 h, 25 µM [1]: > 70%; IC50 [2]: 23 nM

Which viability at 48 h, 25 µM [1] does the source give for COc1ccc(O)c(C(=O)NNC(=O)c2cc3cc(Br)ccc3oc2=O)c1 here?
Its viability at 48 h, 25 µM is over 70%.

And the IC50 [2]?
The IC50 was 163 nM.

Which viability at 48 h, 25 µM [1] does the source give for COc1cccc(C(=O)NNC(=O)c2cc3cc(Br)ccc3oc2=O)c1O here?
The viability at 48 h, 25 µM was over 70%.

For COc1ccc(O)c(C(=O)NNC(=O)c2cc3ccccc3oc2=O)c1, which viability at 48 h, 25 µM [1] is on record?
Its viability at 48 h, 25 µM is over 70%.

And the IC50 [2]?
Its IC50 is 5800 nM.

With CCOc1cccc2cc(C(=O)NNC(=O)c3cc(OC)ccc3O)c(=O)oc12 as the compound, how does the viability at 48 h, 25 µM [1] read?
Its viability at 48 h, 25 µM is over 70%.

What about the IC50 [2] of the same compound?
Its IC50 is 592 nM.

With O=C(NNC(=O)c1cc2cc(Cl)ccc2oc1=O)c1ccccc1O as the compound, how does the viability at 48 h, 25 µM [1] read?
The viability at 48 h, 25 µM was over 70%.

And the IC50 [2]?
The IC50 was 13 nM.

Which viability at 48 h, 25 µM [1] does the source give for O=C(NNC(=O)c1cc2ccccc2oc1=O)c1ccccc1O here?
The viability at 48 h, 25 µM was over 70%.

And the IC50 [2]?
The IC50 was 70 nM.

With CCOc1cccc2cc(C(=O)NNC(=O)c3cc(Cl)ccc3O)c(=O)oc12 as the compound, how does the viability at 48 h, 25 µM [1] read?
The viability at 48 h, 25 µM was over 70%.

And the IC50 [2]?
The IC50 was 31 nM.

What does the source list for CCOc1cccc2cc(C(=O)NNC(=O)c3ccccc3O)c(=O)oc12?
viability at 48 h, 25 µM [1]: > 70%; IC50 [2]: 104 nM

For CCOc1cccc2cc(C(=O)NNC(=O)c3cccc(OC)c3O)c(=O)oc12, which viability at 48 h, 25 µM [1] is on record?
The viability at 48 h, 25 µM was over 70%.

With O=C(NNC(=O)c1cc2ccccc2oc1=O)c1cc(Cl)ccc1O as the compound, how does the viability at 48 h, 25 µM [1] read?
The viability at 48 h, 25 µM was over 70%.

And the IC50 [2]?
Its IC50 is 33 nM.

Which viability at 48 h, 25 µM [1] does the source give for COc1cccc(C(=O)NNC(=O)c2cc3cc(Cl)ccc3oc2=O)c1O here?
Its viability at 48 h, 25 µM is over 70%.

Which viability at 48 h, 25 µM [1] does the source give for COc1cccc(C(=O)NNC(=O)c2cc3cccc(OC)c3oc2=O)c1O here?
Its viability at 48 h, 25 µM is over 70%.

Which viability at 48 h, 25 µM [1] does the source give for COc1ccc(O)c(C(=O)NNC(=O)c2cc3cc(Cl)ccc3oc2=O)c1 here?
Its viability at 48 h, 25 µM is over 70%.

What about the IC50 [2] of the same compound?
The IC50 was 605 nM.

For O=C(NNC(=O)c1cc2cc(Br)ccc2oc1=O)c1ccccc1O, which viability at 48 h, 25 µM [1] is on record?
The viability at 48 h, 25 µM was over 70%.

And the IC50 [2]?
The IC50 was 14 nM.

Which results are given for O=C(NNC(=O)c1cc2cc(Cl)ccc2oc1=O)c1cc(Cl)ccc1O?
viability at 48 h, 25 µM [1]: > 70%; IC50 [2]: 41 nM

Which viability at 48 h, 25 µM [1] does the source give for COc1cccc2cc(C(=O)NNC(=O)c3ccccc3O)c(=O)oc12 here?
Its viability at 48 h, 25 µM is over 70%.

And the IC50 [2]?
Its IC50 is 47 nM.

Which viability at 48 h, 25 µM [1] does the source give for COc1cccc(C(=O)NNC(=O)c2cc3ccccc3oc2=O)c1O here?
The viability at 48 h, 25 µM was over 70%.
